# From ChEMBL document CHEMBL3392987, “Novel synthetic coumarins that targets NF-κB in Hepatocellular carcinoma” (Bioorg Med Chem Lett, 2015)
# Activity calls are given as the source filed them. The rule behind the calls is not given here.
# Columns and labels:
# HepG2 [1] = test: Cytotoxicity against human HepG2 cells after 24 to 72 hrs by MTT assay; format: functional, cell-based
# Procedure, shortened: (§1)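 HepG2 cells plated in triplicate and treated with a range of compound concentrations. MTT assay run after 24, 48 and 72 h. Data given as mean ± SD of triplicates, with p <0.05 flagged.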
# HepG2 [2] = test: Cytotoxicity against human HepG2 cells at 5 to 15 uM by MTT assay; format: functional, cell-based; settings: TDE = time-dependent effect; procedure, shortened: as §1
# PLC-PRF-5 = test: Cytotoxicity against human PLC/PRF/5 cells by MTT assay; format: functional, cell-based
# Huh-7 = test: Cytotoxicity against human HuH7 cells by MTT assay; format: functional, cell-based
# HepG2 [3] = test: Induction of apoptosis in human HepG2 cells assessed as PARP cleavage after 12 to 48 hrs by MTT assay; format: functional, cell-based; settings: in the assay text read “by Western blotting” for “by MTT assay”
# Procedure, shortened: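 HepG2 cells treated with compound over a time course. Whole-cell extract (30 µg protein) resolved on 10% SDS–PAGE; membrane cut by molecular weight, probed for PARP, then probed for β-actin on the same blots as loading control.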
# [4] = Cytotoxicity against human LO2 cells at 50 uM after 72 hrs by MTT assay; format: cell-based; settings: l02, 72 h
# [5] = target: T1, Nuclear factor NF-kappa-B complex (Homo sapiens) (UniProt Q00653+P19838+Q04206); test: Inhibition of NF-kappaB DNA binding activity in human HepG2 cell nuclear extract at 50 uM by ELISA-based DNA binding assay; format: protein-complex assay; settings: TDE = time-dependent effect
# T1 sequence (P19838 whole entry, looked up): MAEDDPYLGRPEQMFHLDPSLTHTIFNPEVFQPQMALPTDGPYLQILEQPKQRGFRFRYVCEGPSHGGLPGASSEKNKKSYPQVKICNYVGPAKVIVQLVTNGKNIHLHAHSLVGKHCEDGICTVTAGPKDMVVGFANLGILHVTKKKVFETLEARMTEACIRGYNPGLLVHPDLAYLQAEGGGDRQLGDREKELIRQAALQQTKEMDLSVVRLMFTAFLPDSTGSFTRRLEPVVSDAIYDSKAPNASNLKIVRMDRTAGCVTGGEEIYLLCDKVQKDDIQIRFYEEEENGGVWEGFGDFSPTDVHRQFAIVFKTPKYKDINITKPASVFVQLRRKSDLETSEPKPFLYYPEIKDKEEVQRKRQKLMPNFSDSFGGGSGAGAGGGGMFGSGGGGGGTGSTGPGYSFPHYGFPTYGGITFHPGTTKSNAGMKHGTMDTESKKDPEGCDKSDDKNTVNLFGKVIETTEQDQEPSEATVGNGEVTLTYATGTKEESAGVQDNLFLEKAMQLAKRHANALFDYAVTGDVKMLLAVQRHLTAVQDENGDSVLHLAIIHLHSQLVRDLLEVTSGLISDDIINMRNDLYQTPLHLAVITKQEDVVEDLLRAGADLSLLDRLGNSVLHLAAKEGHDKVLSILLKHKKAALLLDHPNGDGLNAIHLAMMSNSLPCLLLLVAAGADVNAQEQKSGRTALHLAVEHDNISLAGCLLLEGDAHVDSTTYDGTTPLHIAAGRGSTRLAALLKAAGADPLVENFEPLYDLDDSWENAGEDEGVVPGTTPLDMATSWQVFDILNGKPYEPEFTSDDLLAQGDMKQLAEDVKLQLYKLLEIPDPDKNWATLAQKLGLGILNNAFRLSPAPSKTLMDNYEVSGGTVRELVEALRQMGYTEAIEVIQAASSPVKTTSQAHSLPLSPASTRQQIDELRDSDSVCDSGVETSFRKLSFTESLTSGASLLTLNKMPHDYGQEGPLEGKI
# T1 sequence (Q00653 whole entry, looked up): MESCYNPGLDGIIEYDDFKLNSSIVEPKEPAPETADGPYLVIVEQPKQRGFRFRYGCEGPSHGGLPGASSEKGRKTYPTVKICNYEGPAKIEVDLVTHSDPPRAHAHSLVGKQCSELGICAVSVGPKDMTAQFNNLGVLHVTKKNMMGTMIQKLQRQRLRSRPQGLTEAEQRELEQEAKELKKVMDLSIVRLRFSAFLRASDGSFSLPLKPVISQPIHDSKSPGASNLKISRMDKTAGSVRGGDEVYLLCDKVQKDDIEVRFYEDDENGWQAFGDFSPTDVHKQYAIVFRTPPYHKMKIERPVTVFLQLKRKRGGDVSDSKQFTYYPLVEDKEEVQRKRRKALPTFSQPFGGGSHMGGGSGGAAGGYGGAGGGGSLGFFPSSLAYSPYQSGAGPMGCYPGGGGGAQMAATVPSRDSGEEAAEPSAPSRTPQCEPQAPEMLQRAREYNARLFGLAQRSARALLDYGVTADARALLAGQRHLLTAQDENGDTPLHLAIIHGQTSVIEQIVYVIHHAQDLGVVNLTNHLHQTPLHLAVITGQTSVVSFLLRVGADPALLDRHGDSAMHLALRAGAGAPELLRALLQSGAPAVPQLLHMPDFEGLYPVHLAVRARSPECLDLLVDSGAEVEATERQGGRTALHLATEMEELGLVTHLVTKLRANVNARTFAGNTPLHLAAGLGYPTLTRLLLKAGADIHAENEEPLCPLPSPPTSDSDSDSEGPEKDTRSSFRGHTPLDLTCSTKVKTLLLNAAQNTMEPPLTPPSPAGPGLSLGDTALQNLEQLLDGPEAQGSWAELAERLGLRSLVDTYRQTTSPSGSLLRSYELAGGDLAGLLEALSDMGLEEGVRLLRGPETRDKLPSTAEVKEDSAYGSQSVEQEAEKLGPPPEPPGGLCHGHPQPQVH
# T1 sequence (Q04206 whole entry, looked up): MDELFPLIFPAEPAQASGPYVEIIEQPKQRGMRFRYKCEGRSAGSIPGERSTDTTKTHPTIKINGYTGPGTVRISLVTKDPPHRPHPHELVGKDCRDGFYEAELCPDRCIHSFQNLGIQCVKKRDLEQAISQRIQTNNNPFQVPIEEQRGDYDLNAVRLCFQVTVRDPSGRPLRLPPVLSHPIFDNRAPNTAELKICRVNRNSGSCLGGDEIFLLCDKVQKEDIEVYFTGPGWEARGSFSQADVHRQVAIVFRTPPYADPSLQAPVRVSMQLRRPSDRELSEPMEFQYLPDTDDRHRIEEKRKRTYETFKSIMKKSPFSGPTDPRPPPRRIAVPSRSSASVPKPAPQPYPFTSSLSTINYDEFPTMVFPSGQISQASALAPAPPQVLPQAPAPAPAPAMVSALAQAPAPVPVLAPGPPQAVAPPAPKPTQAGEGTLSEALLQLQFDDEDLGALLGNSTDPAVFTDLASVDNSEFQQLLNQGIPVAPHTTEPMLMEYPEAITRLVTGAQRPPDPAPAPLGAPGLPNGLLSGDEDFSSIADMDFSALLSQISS
# Procedure, shortened: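 HepG2 cells treated with 50 µM compound over a time course, then nuclear extracts prepared. Extract protein (5 µg) tested in an ELISA-based TransAM NF-κB DNA-binding kit. Representative of two independent experiments.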
# [6] = target: T1, Nuclear factor NF-kappa-B complex (Homo sapiens); test: Inhibition of NF-kappaB in human HepG2 cell extract assessed as reduction in cyclin D1 expression at 50 uM after 12 to 48 hrs by Western blotting; format: cell-based
# Procedure, shortened: (§2)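 HepG2 cells treated with 50 µM compound over a time course. Whole-cell extract (30 µg protein) resolved on 10% SDS–PAGE; membrane cut by molecular weight and probed for cyclin D1, Bcl-2, survivin or C-Myc. Blots stripped and reprobed for β-actin as loading control. Representative of two independent experiments.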
# [7] = target: T1, Nuclear factor NF-kappa-B complex (Homo sapiens); test: Inhibition of NF-kappaB in human HepG2 cell extract assessed as reduction in Bcl-2 expression at 50 uM after 12 to 48 hrs by Western blotting; format: cell-based; procedure, shortened: as §2
# [8] = target: T1, Nuclear factor NF-kappa-B complex (Homo sapiens); test: Inhibition of NF-kappaB in human HepG2 cell extract assessed as reduction in survivin expression at 50 uM after 12 to 48 hrs by Western blotting; format: cell-based; procedure, shortened: as §2
# [9] = target: T1, Nuclear factor NF-kappa-B complex (Homo sapiens); test: Inhibition of NF-kappaB in human HepG2 cell extract assessed as reduction in C-Myc expression at 50 uM after 12 to 48 hrs by Western blotting; format: cell-based; procedure, shortened: as §2
# HepG2 [10] = test: Antiinvasive activity in CXCL12-induced human HepG2 cells at 50 uM after 8 hrs by matrigel invasion assay
# HepG2 [11] = test: Antiinvasive activity in CXCL12-induced human HepG2 cells at 50 uM after 8 hrs by in vitro migration assay
# [12] = target: T1, Nuclear factor NF-kappa-B complex (Homo sapiens); test: Inhibition of NF-kappaB in human HepG2 cell extract assessed as reduction in MMP12 expression at indicated concentrations by Western blotting
SMILES,IC50 (HepG2 [1]) [µM],also measured
O=c1cc(CSC(=S)N2CCCC2)c2ccc(F)cc2o1,62.5,–
CN(C)C(=S)SCc1cc(=O)oc2c1ccc1ccccc12,63.9,–
COC(=O)Nc1ccc2c(CSC(=S)N(C)C)cc(=O)oc2c1,61.4,–
O=c1cc(CSC(=S)N2CCCC2)c2cc(F)ccc2o1,66.7,–
CN(C)C(=S)SCc1cc(=O)oc2ccc(F)cc12,58.6,–
Cc1ccc2oc(=O)cc(CSC(=S)N(C)C)c2c1,65.5,–
Cc1cc(C)c2c(CSC(=S)N(C)C)cc(=O)oc2c1,62.8,–
CCOC(=O)Nc1ccc2c(CSC(=S)N3CCCC3)cc(=O)oc2c1,14.8,Activity (HepG2 [2]): tde; Activity (HepG2 [1]): Dose-dependent effect; Activity (PLC-PRF-5): Dose-dependent effect; Activity (Huh-7): Dose-dependent effect; Activity (HepG2 [3]): Active; Activity [4]: Non-toxic; Activity [5]: tde; Activity [6]: Active; Activity [7]: Active; Activity [8]: Active; Activity [9]: Active; Activity (HepG2 [10]): Active; Activity (HepG2 [11]): Active; Activity [12]: Active
COc1ccc2oc(=O)cc(CSC(=S)N(C)C)c2c1,60.4,–
CCOC(=O)Nc1ccc2c(CSC(=S)N(C)C)cc(=O)oc2c1,66.3,–
COc1ccc2oc(=O)cc(CSC(=S)N3CCCC3)c2c1,53.5,–
O=c1cc(CSC(=S)N2CCCC2)c2ccc(Cl)cc2o1,60.8,–
COc1ccc2c(CSC(=S)N3CCCC3)cc(=O)oc2c1,61.5,–
O=c1cc(CSC(=S)N2CCCC2)c2ccc3ccccc3c2o1,62.1,–
